Assay results: publication PMC6142812 (Bioorganic & medicinal chemistry letters, 2018)

What was measured:
rat mGlu5 = rat mGlu5 (Rattus norvegicus, UniProt P31424); assay: Calcium mobilization rat mGlu5 functional assay; assay type: cell-based; conditions: for mGlu5 pIC50 (±SEM): rat mGlu5 in HEK293A cells, EC80 glutamate, avg. of n ≥ 3; for fold more active than 11: mGlu5 potency relative to compound 11
[1] = Metabolic stability in rat S9 hepatic fractions with and without NADPH; assay type: in vitro ADME; conditions: for CLHEP (predicted hepatic clearance): QH = 70; for CLint scaled at 1 h: rat, liver S9 hepatic fractions, CLINT (intrinsic clearance)
[2] = Metabolic stability in human S9 hepatic fractions with and without NADPH; assay type: in vitro ADME; conditions: for CLHEP (predicted hepatic clearance): QH = 21; for CLint scaled at 1 h: human, liver S9 hepatic fractions, CLINT (intrinsic clearance)
[3] = tested on: other seven mGlu receptors; conditions: comparators 1 and 2, previously published; cited from earlier work
[4] = Rat pharmacokinetics study, intravenous dosing; assay type: in vivo; conditions: compound 14; male Sprague-Dawley rats, IV 1.0 mg/kg, n=2
Summary of the method: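 Single IV dose of 1.0 mg/kg test compound given to male Sprague-Dawley rats (n=2). Half-life, mean residence time, plasma clearance and steady-state volume of distribution were derived for the parent and for its alcohol metabolite.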

[5] = Stability in rat whole blood at 37 °C; assay type: in vitro ADME; conditions: one hour

Chain of rat mGlu5 (P31424 21-1203): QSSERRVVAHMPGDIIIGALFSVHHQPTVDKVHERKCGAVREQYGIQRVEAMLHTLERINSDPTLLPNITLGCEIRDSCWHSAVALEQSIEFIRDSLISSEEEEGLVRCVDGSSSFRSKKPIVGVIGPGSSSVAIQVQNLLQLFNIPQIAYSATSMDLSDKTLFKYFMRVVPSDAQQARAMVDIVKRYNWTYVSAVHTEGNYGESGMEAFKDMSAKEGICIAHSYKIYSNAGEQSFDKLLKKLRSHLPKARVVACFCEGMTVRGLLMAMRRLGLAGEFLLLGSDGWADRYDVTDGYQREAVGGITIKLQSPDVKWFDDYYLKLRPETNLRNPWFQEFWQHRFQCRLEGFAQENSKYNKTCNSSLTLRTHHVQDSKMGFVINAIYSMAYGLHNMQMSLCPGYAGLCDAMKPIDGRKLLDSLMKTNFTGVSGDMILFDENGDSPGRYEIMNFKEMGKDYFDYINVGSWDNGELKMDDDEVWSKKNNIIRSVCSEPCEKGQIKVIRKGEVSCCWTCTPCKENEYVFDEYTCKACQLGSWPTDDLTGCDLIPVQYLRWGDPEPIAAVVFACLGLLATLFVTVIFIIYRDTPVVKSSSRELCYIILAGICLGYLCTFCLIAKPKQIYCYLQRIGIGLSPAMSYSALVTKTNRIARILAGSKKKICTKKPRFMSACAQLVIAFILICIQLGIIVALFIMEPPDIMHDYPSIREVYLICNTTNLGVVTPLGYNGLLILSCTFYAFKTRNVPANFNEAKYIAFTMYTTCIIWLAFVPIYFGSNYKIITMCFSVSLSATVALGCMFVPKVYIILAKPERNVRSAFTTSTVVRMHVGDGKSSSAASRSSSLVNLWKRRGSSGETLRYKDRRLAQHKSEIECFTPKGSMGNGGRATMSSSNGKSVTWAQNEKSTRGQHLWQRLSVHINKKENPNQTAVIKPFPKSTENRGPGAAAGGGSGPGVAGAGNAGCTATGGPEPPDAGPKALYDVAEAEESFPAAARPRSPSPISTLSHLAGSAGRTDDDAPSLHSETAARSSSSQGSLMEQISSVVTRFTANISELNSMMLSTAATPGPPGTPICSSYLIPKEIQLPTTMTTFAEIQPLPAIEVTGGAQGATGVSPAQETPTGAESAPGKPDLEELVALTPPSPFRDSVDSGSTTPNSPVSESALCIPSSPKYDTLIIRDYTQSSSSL

COc1ccnc(NC(=O)c2cc(C(F)(F)c3cncnc3)cc3cccnc23)c1 [Compound 34]
mGlu5 pIC50 (±SEM) (rat mGlu5): < 4.5

Cc1csc(NC(=O)c2cc(C(F)c3cncnc3)cc3cccnc23)n1 (stereo not drawn) [Compound 21]
CLHEP (predicted hepatic clearance) ([1]; rat S9, +NADPH, CLHEP = (QH × CLINT)/(QH + CLINT)): 51.8 mL/min/kg | CLHEP (predicted hepatic clearance) ([1]; rat S9, −NADPH): 23.2 mL/min/kg | CLint scaled at 1 h ([1]; rat S9, +NADPH): 199 mL/min/kg | CLint scaled at 1 h ([1]; rat S9, −NADPH): 34.7 mL/min/kg | CLHEP (predicted hepatic clearance) ([2]; human S9, +NADPH, CLHEP = (QH × CLINT)/(QH + CLINT)): 17.3 mL/min/kg | CLHEP (predicted hepatic clearance) ([2]; human S9, −NADPH): 12.6 mL/min/kg | CLint scaled at 1 h ([2]; human S9, +NADPH): 98.2 mL/min/kg | CLint scaled at 1 h ([2]; human S9, −NADPH): 31.3 mL/min/kg

O=C(c1cncnc1)c1cc(C(=O)Nc2ccc(F)cn2)c2ncccc2c1 [Compound 13]
fold more active than 11 (rat mGlu5): more than 10 fold

O=C(Nc1nc(C2CC2)cs1)c1cc(C(F)(F)c2cncnc2)cc2cccnc12 [Compound 36]
fold drop in mGlu5 potency (rat mGlu5; relative to compound 27 (methyl to cyclopropyl)): 3.5 fold

O=C(Nc1ccc(F)cn1)c1cc(Oc2cncc(F)c2)cn2ncnc12 [Compound 2]
selectivity vs. other mGlus [3]: >500

N#Cc1ccc(NC(=O)c2cc(C(F)(F)c3cncnc3)cc3cccnc23)nc1 [Compound 32]
mGlu5 pIC50 (±SEM) (rat mGlu5): < 4.5

O=C(Nc1ccc(F)cn1)c1cc(Oc2cncc(F)c2)cc2cccnc12 [Compound 3]
potency versus mGlu5 (in words) (rat mGlu5; compared with compound 2): similarly potent

Cc1csc(NC(=O)c2cc(C(=O)c3cncnc3)cc3cccnc23)n1 [Compound 14]
Clp [4]: 3430 mL/min/kg | conversion to metabolite (ketone reduction, alcohol 53) [5]: near complete conversion

Cc1cccc(NC(=O)c2cc(C(=O)c3cncnc3)cc3cccnc23)n1 [Compound 12]
fold more active than 11 (rat mGlu5): more than 10 fold

N#Cc1ccnc(NC(=O)c2cc(C(F)(F)c3cncnc3)cc3cccnc23)c1 [Compound 35]
mGlu5 pIC50 (±SEM) (rat mGlu5): < 4.5
